TAAR1 ag = agonists of human TAAR1 | activation, % at 3 µM | AID 624467 | Q96RJ0 | 360,000 tested, 0.99% active | CHO RD-HGA16 TAAR1, Fluo-8 calcium fluorescence; vehicle wells 0%, saturating PEA agonist 100%;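 active = activation above the mean activation of all test compounds in the run plus 3 SD, cut at about 38% in these data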
Target sequence (Q96RJ0 whole entry, looked up): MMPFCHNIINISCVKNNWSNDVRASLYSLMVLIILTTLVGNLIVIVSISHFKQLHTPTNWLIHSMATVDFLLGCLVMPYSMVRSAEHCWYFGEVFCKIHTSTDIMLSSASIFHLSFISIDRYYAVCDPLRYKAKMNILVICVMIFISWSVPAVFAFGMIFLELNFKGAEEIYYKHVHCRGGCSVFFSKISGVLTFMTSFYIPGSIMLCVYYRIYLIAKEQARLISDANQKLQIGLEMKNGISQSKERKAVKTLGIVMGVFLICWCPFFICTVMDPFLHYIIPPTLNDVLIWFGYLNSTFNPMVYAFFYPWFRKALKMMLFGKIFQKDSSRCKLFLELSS
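Test system: RD-HGA16 (CHO) cells co-expressing Gα16 and hTAAR1 / Benchmarks: DMSO vehicle as 0%, PEA at EC100 as 100% / Repeats: no replicates (n 1) / Measure: % activation from peak over basal fluorescence ratio, DMSO-to-PEA scaled / Timing: 17-24 h plating, Fluo-8 75 min 37 °C, 30 min RT / Technique: kinetic Fluo-8 calcium fluorescence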
NTR1 ag = agonists of human neurotensin receptor NTR1 | NTR1-U2OS beta-arrestin-GFP spot imaging, agonist mode | 330,000 tested, 0.17% active | activation, % at 20 µM;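 active = activation at or above 40% of the spot to cytoplasm intensity ratio, with at least 20 cells analyzed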
OX1R antag-1 = antagonists of human orexin 1 receptor | CHO/OX1R cells, Fluo-8 calcium fluorescence, orexin A | AID 434989 | O43613 | 330,000 tested, 0.43% active | inhibition, % at 5 µM;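 active = inhibition above its plate's threshold, mean inhibition of all tested compounds on the plate plus 3 SD, cut at about 37% in these data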
CHO parental Ca = counter-screen: ATP calcium response change in parental CHO cells; parental CHO-K1, ATP-induced calcium, Fluo-8 fluorescence; inhibition, % at 5.6 µM; 330,000 tested, 0.63% active;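 active = inhibition above that plate's mean sample inhibition plus 3 SD, cut at about 26% in these data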
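material = parental CHO cells | also added = ATP as calcium-mobilizing challenge | dosing = single point at 5.6 µM | detection = intracellular calcium via Fluo-8 no-wash fluorescent dye | read-out = % inhibition | benchmarks = low control ATP plus DMSO, high control DMSO only | repeats = one well per compound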
TAAR1 antagonist = antagonists of human TAAR1; Q96RJ0; CHO RD-HGA16 TAAR1, Fluo-8 calcium fluorescence, antagonist; inhibition, % at 3 µM; 360,000 tested, 1.5% active;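 active = inhibition above a per-plate cutoff, the mean inhibition of test compounds on that plate plus 3 SD, cut at about 49% in these data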
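Test system: RD-HGA16 CHO cells with stable hTAAR1 and Gα16 / Probe or stimulus: EC80 β-phenethylamine stimulus / Times: seeding 17-24 h prior, 75-min 37 °C, 30-min RT dye loading / Detection: Fluo-8 calcium-sensitive fluorescence / Read-out basis: % inhibition scaled between DMSO and EC80 PEA controls / Repeats: singlicate, one well per test compound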
OX1R antag-2 = OX1R (human) antagonism; inhibition, % at 6.6 µM; AID 485270; 330,000 tested, 1.8% active; O43613; OX1R-expressing cells, FRET antagonist read-out; in the data active = inhibition mostly above about 38%, no sharp cut-off; inactive = mostly below about 40%
Numbers stand for hits; 0 = inactive; - = no result shown. Compounds with a hit are over-represented: about 4% of the library has one in this group of screens.

SMILES	TAAR1 ag	NTR1 ag	OX1R antag-1	CHO parental Ca	TAAR1 antagonist	OX1R antag-2
COCCNC(=O)C(OC(=O)CC1Sc2ccccc2NC1=O)c1ccncc1 (stereo not drawn)	0	0	0	0	0	0
CC(C)(C)c1ccc(OCc2ccc(C(=O)N/N=C/c3ccc(O)c(O)c3)cc2)cc1	0	0	0	0	53	0
CN(CCCC(=O)NCCc1ccccc1)S(=O)(=O)c1ccc([N+](=O)[O-])cc1	0	0	0	0	0	46
CC(=O)c1c(O)cc(O)c(C(C)=O)c1O	-	0	0	57	-	72
COC(=O)c1cc(C(=O)OCC(=O)NCc2cccs2)cc([N+](=O)[O-])c1	0	0	0	0	0	31
O=C(NCc1nnc(SCC(=O)N2CCCc3ccccc32)n1-c1ccccc1)c1cccc2ccccc12	0	0	0	0	50	0
CC(=O)N1C[C@@H](CN2C(=O)CCC2=O)[C@@H]2C[C@H]1c1ccccc1N2C	0	-	-	-	0	-
Cc1cnc(NC(=O)[C@H](C)N2C(=O)C3CCCCC3C2=O)s1 (stereo partly drawn)	0	0	0	0	0	0
Cc1cc(NC(=O)CCC(=O)N(Cc2ccco2)C(C(=O)NC2CCCCC2)c2ccccc2)no1 (stereo not drawn)	0	0	0	0	0	53
O=C(/C=C/c1cccc(F)c1)OCC(=O)N1CCc2ccccc21	0	0	0	0	49	0
O=C(CSc1ncnc2scc(-c3ccccc3)c12)N1CCN(c2ccccc2F)CC1	0	-	0	0	0	0
C=CCN=C1NC(c2ccc(Cl)cc2)C(C(=O)OC)=C(C)N1C (stereo not drawn)	0	-	-	-	0	-
O=C(CCN1CCCCC1=O)NC1CCCN(Cc2ccc(Cl)cc2)C1 (stereo not drawn)	0	0	0	0	0	0
O=C(Nc1ccc(F)cc1)Nc1ccc2c(c1)CCC2	0	0	0	39	0	0
Cc1ccc(C(O)(c2ccccc2)c2ccccc2C(C)N(C)C)c(C)c1 (stereo not drawn)	41	0	0	0	0	0
O=S(=O)(c1ccc(F)cc1)N1CCCc2nc(-c3ccc(Br)cc3)ccc21	0	-	-	-	0	-
Cc1cc(C)n2nc(N)c(N=Nc3cccc(Cl)c3)c2n1	0	0	0	0	0	51
COc1ccc(N2C(=O)CSC2c2cccc(F)c2)cc1 (stereo not drawn)	0	0	0	0	0	0
CC(C)c1[nH]nc2c1C(c1ccc(Br)cc1)NC2=O (stereo not drawn)	0	-	-	-	0	-
COc1cc(C(=O)NC2CCCCN(C)C2=O)cc(OC)c1OC (stereo not drawn)	0	-	-	-	0	-
CCN(CC)C(=O)Cn1c(=O)n(CC(=O)N2CCCCC2)c(=O)c2sccc21	0	0	0	0	0	0
O=c1[nH]c2cc([N+](=O)[O-])c([N+](=O)[O-])cc2[nH]c1=O	0	0	0	0	0	56
CC(=O)Nc1ccc(NC(=O)CSc2nnc3ccc(-c4cccnc4)nn23)cc1	0	0	0	0	0	50
O=C(CC1NC(=O)NC1=O)Nc1ccc(Cl)cc1 (stereo not drawn)	0	0	0	0	0	0
Cn1c(-c2ccc([N+](=O)[O-])cc2)nc2ccccc21	0	0	0	0	0	51
SMILES	TAAR1 ag	NTR1 ag	OX1R antag-1	CHO parental Ca	TAAR1 antagonist	OX1R antag-2
COc1ccc(CCC(=O)Nc2nc3ccccc3[nH]2)cc1	0	0	0	70	0	0
CCCCNC(=O)C[C@H]1C[C@@]2(C(=O)OC)C(=C[C@H](C(C)C)O[C@@H]2C2CC2)N(Cc2ccccc2)C1=O	0	-	-	-	0	-
CC(C)C(NS(=O)(=O)c1c(Cl)cccc1Cl)C(=O)OCC(=O)c1c[nH]c2ccccc12 (stereo not drawn)	0	0	0	0	0	0
CCc1ccc(NC(=O)c2ccc(F)c(S(=O)(=O)N(CC)c3ccccc3)c2)cc1	0	0	0	0	59	0
COC(=O)c1nn(-c2ccc(-c3ccccc3)cc2)cc1O	0	0	0	0	52.3	0
Cc1ccc(C)c(C(C)NC(=S)NCc2ccc(F)cc2)c1 (stereo not drawn)	0	0	41	67	0	0
CCc1ccc2[nH]c(=O)c(C3C(C#N)=C(N)Oc4c3ccc3cccnc43)cc2c1 (stereo not drawn)	0	0	0	0	0	0
C[C@H](CO)N1C[C@H](C)[C@H](CN(C)C(=O)Nc2ccc(F)cc2)Oc2ncc(Br)cc2C1=O	0	-	-	-	0	-
c1ccc(Nc2nnc(-c3cccnc3)s2)cc1	0	0	0	0	0	0
CCn1c(CSc2nc3ccccc3s2)nc2ccccc21	0	0	79	55	0	100
COc1ccc(-c2ccc(C#N)c(SCC(=O)NCCc3ccccc3)n2)cc1OC	-	0	0	0	-	0
Cc1onc(-c2c(F)cccc2Cl)c1-c1ncc(-c2ccc(Cl)cc2)o1	0	-	-	-	0	-
CN(C)c1ccc(NC(=O)Nc2csc3ccccc23)cc1	0	0	0	0	0	56.8
COc1ccc(C2CC(=O)C(c3ccc(F)cc3)=CN2Cc2ccccc2)cc1 (stereo not drawn)	0	-	-	-	0	-
CCCCCCCCCCCCCCCC[N+](C)(C)CC	0	0	0	0	79	0
NC(=O)c1c(N)[nH]c(C(=O)c2ccccc2)c1-c1ccc2ccccc2c1	0	-	-	-	0	-
Cc1ccc(S(=O)(=O)/N=C2/NC(=O)/C(=C\c3ccccc3)S2)cc1	0	0	0	0	0	33
COC(=O)c1cc2c(c3c4cc(F)ccc4n(S(=O)(=O)c4ccc(C)cc4)c13)C(=O)N(Cc1ccccc1OC)C2	0	-	-	-	0	-
COc1ccc(S(=O)(=O)N(C)[C@H]2C[C@H]3c4cc(-c5ccccc5)ccc4CCN3C(=O)[C@H]2[C@H](C)O)cc1	0	-	-	-	56	-
CCN1C(=O)c2cccc3c(S(=O)(=O)N(C(C)=O)c4ccc(OC(C)=O)cc4)ccc1c23	0	0	0	0	49.0	0
NC(CCC(=O)NC(CS)C(=O)NCC(=O)O)C(=O)O (stereo not drawn)	0	-	-	-	0	-

Bioassay records (PubChem BioAssay)
